An excerpt weighted towards active compounds, which were near 12% of everything screened.
Dynein transport: blocks dynein driven cargo transport along microtubules. 3617.4 mouse cells, GR-EGFP nuclear translocation imaging; test concentration mostly 20 µM; stimulated with dexamethasone, 1 µM; hits give low values. z-score, hits read low. hit rate 0.47% among 220,000. AID 1381;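 active = plate z-score of nuclear minus cytoplasmic receptor signal below a set negative limit, without overly bright fluorescence or cell loss, cut at about -3.5 in these data, passing the limit was not always enough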;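 also: z-score of nuclear minus cytoplasmic ring GR-EGFP intensity difference per well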
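Medium: Induction medium lacking tetracycline, stripped serum | Probe or stimulus: 1.0 µM final dexamethasone stimulus | Schedule: 48 h induction, then 1 h compound, then 30 min agonist, 37 °C | Signal: Automated 10x imaging of fixed Hoechst-stained cells | Evaluation: Per-cell GR-EGFP intensity, nucleus versus surrounding cytoplasmic ring, well-averaged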
MT stabilizer: microtubule stabilization, imaging screen | HeLa tubulin immunostaining HCS, 24 h; share of cells brighter than vehicle mean+2SD | % tubulin-high responders, % at 10 µM | hit rate 0.83% among 200,000 | AID 2205;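 active = plate Z-score above 3 for both tubulin-high and condensed-nucleus cell shares, with cell loss under 80%, at 10 µM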;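 also: anti alpha tubulin signal scored within the nucleus-defined area of each cell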
CHOP inh: blocks CHOP induction under ER stress. hit rate 3.8% among 220,000. inhibition, % at 10 µM. CHO-K1 CHOP-promoter luciferase, tunicamycin-induced, 15-18 h;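 active = compounds that reduced the stress-induced luciferase reporter signal by more than about 70% of percent inhibition, limit read from the data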
Autophagy HCS: alters autophagy in cells; MEF GFP-LC3 puncta imaging; test concentration mostly 10 µM; calls only at 10 µM (by protocol); hit rate 0.98% among 190,000; AID 463193;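 active = percentage of spot-positive cells more than 3 SD above its plate mean, without a fluorescence outlier flag or 80% toxicity; inconclusive = no clear call, values can overlap the other calls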
b-catenin transl: alters nuclear translocation of beta-catenin in HeLa cells; nuclear translocation activity, % at 5 µM; immunofluorescence imaging; hit rate 0.3% among 190,000;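 active = nuclear translocation activity above 50% at 5 µM, with a well cell count of 50 or more; inconclusive = wells under 50 cells across six images, flagged as toxic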;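 also: per-cell ratio of nuclear to cytoplasmic median beta-catenin stain intensity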
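assay system = human HeLa cells, endogenous beta-catenin | times = compound treatment 24 h, 37°C, 5% CO2 | detection = Anti-beta-catenin immunofluorescence on PFA-fixed, Triton-permeabilized cells, DAPI nuclei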
Lmaj promast: reduces viability of Leishmania major promastigotes. resazurin fluorescence viability. inhibition, % at 10 µM. hit rate 9% among 200,000. AID 1063; in the data active = inhibition above about 50%;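 also: promastigotes grown with compound for 44 hours at 28 °C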
Lmaj promast 1uM: L. major promastigote growth inhibition, 1 uM repeat; shares compounds with Lmaj promast; resazurin fluorescence, 48 h; inhibition, % at 1 µM; hit rate 13% among 1,100; AID 1258;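 active = inhibition above about 50% in both repeat tests, limit read from the data; inconclusive = one repeat under the set limit, the other over it; inactive = both repeats under the set limit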
Hits are given with their value; – = inactive; ? = inconclusive; · = no result shown; + = active, no number.

SMILES	Dynein transport	MT stabilizer	CHOP inh	Autophagy HCS	b-catenin transl	Lmaj promast	Lmaj promast 1uM
CC(NC(=O)CSc1nc2sc3c(c2c(=O)n1-c1ccccc1)CCCC3)c1ccccc1 (stereo unspecified)	–	–	–	–	–	69	–
COC(=O)CN1C(c2cccc(Cl)c2)=Nc2ccc(Cl)cc2C1c1ccccc1 (stereo unspecified)	–	–	–	–	–	60	–
CCCCOc1ccc(C(=O)NCC2(c3ccc(OC)cc3)CCOCC2)cc1	–	–	–	–	–	–	·
CCCCCCC1CC(CSC(=N)N)OC1=O (stereo unspecified)	–	–	–	–	·	100.1	–
CCOC(=O)c1sc(NC(=O)CSc2nc3c(cc2C#N)CCC3)c(C#N)c1C	–	–	·	–	·	–	·
Cn1nc(-c2ccc(Cl)cc2)nc2c(=O)n(C)c(=O)nc1-2	–	15	·	–	–	50	81
CCOC(=O)N1CCN(c2ncnc3c2[nH]c2ccc(OC)cc23)CC1	–	–	–	–	–	–	·
O=C(NCc1ccco1)c1cccc(NS(=O)(=O)c2cccc(F)c2)c1	–	–	–	–	·	57.5	–
CCn1c(C)c(P(c2ccccc2)c2ccccc2)[n+]2ccccc12	–	–	–	–	–	94	–
Cc1ccc(C)c(S(=O)(=O)NCCOC(=O)Nc2sc(=S)n(C)c2C)c1	–	–	–	–	–	88	–
Cc1ccccc1-c1cc2c(nn1)-c1ccccc1C2=O	–	–	–	–	–	93	–
CC(=O)NC1=NN(C(C)=O)C(C)(c2ccc3ccccc3c2)S1 (stereo unspecified)	–	–	–	–	·	60	–
CCOc1ccc(S(=O)(=O)NC(C)(C)C)cc1-c1nc2c(C(C)(C)C)nn(C)c2c(=O)[nH]1	–	–	81	–	–	71	–
CCOC(=O)C(=CNc1cc(Cl)c(-c2ccco2)c(Cl)c1)C(=O)OCC	–	·	–	·	–	·	·
CC1=NN(c2ccccc2)C(=O)C1=C(C)C	–	–	–	–	·	–	·
CC(C)(C)N(CC#CCC1(O)c2ccccc2-c2ccccc21)CCO	–	–	–	–	–	–	·
COc1ccc(CCNC(=O)Cn2cnc3scc(-c4ccccc4)c3c2=O)cc1OC	–	–	–	–	–	–	·
c1ccc2c3c([nH]c2c1)C1(CCCCC1)NCC3	–	–	–	–	–	–	·
CC1Cc2nc(SCC(=O)Nc3ccc(F)cc3)n(C)c(=O)c2S1 (stereo unspecified)	–	–	–	–	–	–	·
O=C(Cn1cnc([N+](=O)[O-])c1)Nc1cc(Oc2ccc(Cl)cc2Cl)cc([N+](=O)[O-])c1	–	–	–	–	?	100	62
COC(=O)c1cc(C#N)c(N2CCN(C)CC2)nc1C	–	–	–	–	–	–	·
CN(C(=O)COC(=O)c1ccc(=O)n(Cc2ccccc2)n1)c1ccccc1	–	–	–	–	–	–	·
Nc1ccc2nn(-c3ccccc3)nc2c1	–	–	–	–	–	80.9	–
COc1ccc(CNCC(O)(c2ccc(Cl)cc2)c2ccc(Cl)cc2)cc1OC	–	–	–	–	–	–	·
CCN1CCN(C(=O)CN(c2ccccc2C)S(C)(=O)=O)CC1	–	–	–	–	–	–	·
SMILES	Dynein transport	MT stabilizer	CHOP inh	Autophagy HCS	b-catenin transl	Lmaj promast	Lmaj promast 1uM
Cc1ccc2nc(N(CCCN(C)C)C(=O)CCc3ccccc3)sc2c1	–	–	–	–	–	66	–
Cc1ccc(C(=O)NC(=C(Cl)Cl)S(=O)(=O)c2ccccc2)cc1	–	–	–	–	–	72	–
O=C(c1cccc(Cl)c1)N1CCN(c2ccccn2)CC1	–	–	–	–	·	–	·
Cc1ccc2[nH]c3c(c2c1)CCc1cn[nH]c1-3	–	–	–	–	–	52	–
CCOC(=O)C1CCN(C(=S)Nc2cc(OC)c(OC)cc2C(=O)OC)CC1	–	–	–	–	–	61	–
COc1ccc(CC2NCCC3(O)CCCCC23)cc1 (stereo unspecified)	–	–	–	–	–	68	–
CN(C=O)CP(=O)(O)CN1CCCCC1	–	–	–	–	–	–	·
Cc1cc(C)c2cc(C=O)c(Cl)nc2c1	–	–	–	–	·	58	–
Cc1cc(OCCN2CCCCC2)nc2ccccc12	–	–	–	–	·	89.0	–
COc1cccc(N=C2C(=O)N3CCCc4cccc2c43)c1	–	–	–	–	–	–	·
COc1ccc(/C=N/NC(=O)CNC(=O)c2ccc(S(=O)(=O)N3CCOCC3)cc2)c(OC)c1	–	–	–	–	–	–	·
Cc1cccc(COCC(CC(C)C)N2CCN(C(=O)c3ccc(C(C)(C)C)cc3)CCC2=O)c1 (stereo unspecified)	–	–	71	–	·	58	–
O=c1c(Cc2ccc(F)cc2)c(O)ccn1CCCN1CCOCC1	–	–	–	–	–	–	·
N/C(=N\OC(=O)COc1ccc(Cl)cc1Cl)c1ccncc1	–	–	–	–	–	–	·
COc1ccc(-c2cc(C(F)(F)F)n3nc(C(=O)N4CCCCC4)cc3n2)cc1OC	–	–	–	–	–	–	·
OCC1(CCc2ccccc2)CCN(Cc2cc(F)ccc2-n2cccn2)CC1	–	–	–	–	–	–	·
Cc1onc(-c2ccccc2Cl)c1-c1nc(-c2ccccn2)no1	–	–	–	–	–	75	–
C=CCC1S/C(=N/N=C/c2cccs2)NC1=O (stereo unspecified)	–	–	–	–	–	–	·
O=[N+]([O-])c1cc(S(=O)(=O)Nc2ccccc2)ccc1-n1nnc2ccccc21	–	–	–	–	–	66	–
Cc1cc(Br)ccc1NC(=O)CNC(=O)CN1C(=O)NC2(CCCCCC2)C1=O	–	–	–	–	–	–	·
Nc1nc(SCC(=O)Nc2ccc([N+](=O)[O-])cc2)n[nH]1	–	–	–	–	–	–	·
CCCCOc1ccccc1C1NC(=O)NC(C)=C1C(=O)OCCOC (stereo unspecified)	–	–	·	–	·	–	·
C/C(CCN1CCCCc2nc(C)c(C)cc21)=N\O[C@@H](C)CN1CCCCc2nc(C)c(C)cc21	–	–	–	–	·	68	–
O=C(CN1N=C(c2ccc(Cl)cc2)CCC1=O)NCc1cccnc1	–	–	–	–	–	–	·
CCOC(=O)c1cccc(Nc2nc(-c3cccnc3)nc3ccccc23)c1	–	–	77.1	–	–	91.8	–
CC1=NN(/C(=N\c2nnc(C)s2)Nc2ccc(C(C)(C)C)cc2)[C@H](c2ccc(C)cc2)S1	–	–	–	–	–	64.4	–
